Results on six compounds are retold here after ChEMBL document CHEMBL4052589, “Discovery of Imidazo[1,2-a]pyridine Ethers and Squaramides as Selective and Potent Inhibitors of Mycobacterial Adenosine Triphosphate (ATP) Synthesis” (J Med Chem, 2017).

The experiment deals with Mycobacterium tuberculosis. Kind of experiment: Induction of membrane damage in Mycobacterium bovis BCG after 60 mins by DiOC2 probe-based fluorescence assay. As to conditions: variant bovis BCG, 1 h. It is filed as functional. The procedure, abridged: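 Cell-based assay. Mid-log phase BCG culture was pre-loaded with DiOC2 before compound exposure. Fluorescence was read as the red-shifted emission at 600 nm, which tracks membrane potential. CCCP served as the positive control, and IC50 was derived.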

Take `c1ccc(OCCCOc2c(-c3ccccc3)nc3ccccn23)cc1`: the IC50 was above 100 µM. `O=c1c(NCc2cnccn2)c(-c2ccc(N3CCOCC3)cc2)c1=O`: the IC50 is above 100 µM. Turning to `Cc1ccc2nc(-c3ccc(F)cc3)c(OCCCNc3ccc(F)c(C)c3)n2c1`, the IC50 is above 100 µM. Consider `Cc1ccc2nc(-c3ccc(F)cc3)c(OCCCNc3ccc(F)c(C)n3)n2c1`, for which the IC50 is above 100 µM. With `Cc1ccc2nc(-c3ccccc3)c(OCCCOc3ccccc3)n2c1`, the IC50 was above 100 µM. The same measure for `O=c1c(NCc2ccccn2)c(-c2ccc(N3CCOCC3)cc2)c1=O`: above 100 µM.
